One may read the inhibition as the percentage by which the read-out fell short of the control. The low end stands for a response near the control, the high end for a response far below the control. As usually defined, the pIC50 is −log10 of the IC50, conventionally taken in molar units. As a reminder, the inhibition in vivo is the change of the read-out against control, counted positive when it falls. A lower inhibition in vivo goes with little suppression. A word on the bioavailability: it is the share of a dose that reaches the circulation, judged against a reference dose that is usually intravenous.

pIC50: −log10 of the molar value.

These results are taken from ChEMBL document CHEMBL1135762, “Chiral N,N-disubstituted trifluoro-3-amino-2-propanols are potent inhibitors of cholesteryl ester transfer protein” (J Med Chem, 2002).

For series [1], the target named is T1, Cholesteryl ester transfer protein (Homo sapiens) (UniProt P11597).
T1 sequence (whole entry): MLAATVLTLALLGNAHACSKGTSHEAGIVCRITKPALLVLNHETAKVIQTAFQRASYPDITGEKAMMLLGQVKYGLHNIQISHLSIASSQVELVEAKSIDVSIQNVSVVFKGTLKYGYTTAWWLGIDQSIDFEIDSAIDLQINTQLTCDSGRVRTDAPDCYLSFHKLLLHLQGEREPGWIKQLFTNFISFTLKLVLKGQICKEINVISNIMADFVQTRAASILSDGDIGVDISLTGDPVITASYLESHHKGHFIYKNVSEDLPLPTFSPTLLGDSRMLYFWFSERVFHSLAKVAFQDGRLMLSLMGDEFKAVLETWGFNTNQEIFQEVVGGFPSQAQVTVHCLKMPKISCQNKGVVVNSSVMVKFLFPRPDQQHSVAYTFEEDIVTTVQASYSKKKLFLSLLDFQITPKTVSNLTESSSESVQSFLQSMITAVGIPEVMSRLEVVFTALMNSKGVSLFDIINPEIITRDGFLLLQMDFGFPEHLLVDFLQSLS
Conditions: Cricetulus griseus; 33 mg/kg.

The target in series [2] is T2, Cholesteryl ester transfer protein (Homo sapiens, UniProt P11597).
T2 sequence (P11597 whole entry): T1 sequence (whole entry)
Briefly: Concentration required for 50% inhibition of cholesteryl ester transfer protein in presence of buffer.

Series [3] concerns the target T2, Cholesteryl ester transfer protein. Kind of series: Inhibition of cholesteryl ester transfer protein in presence of human serum. A digest of the protocol:
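CETP-mediated transfer of [³H]CE from HDL donor particles, measured with human serum supplying LDL, VLDL and human CETP.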

Series [4] has as its target T1, Cholesteryl ester transfer protein (Homo sapiens). Conditions: Cricetulus griseus; 30 mg/kg.
For series [5], the system named is Mus musculus. Kind of series: Inhibition of CETP-mediated transfer ex vivo after 30 min in hCEPT transgenic mice by a single dose at 30 mg/kg. Type of series: functional. Conditions: 0.5 h. Summed up: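 C57Bl/6 mice homozygous for the human CETP gene, fed high-fat chow for at least 2 weeks. Single 30 mg/kg iv bolus in 10% ethanol/90% PEG; controls got vehicle. 0.05 mL [³H]CE-HDL (human HDL) was given into the tail vein. After 30 min, EDTA blood was taken and plasma obtained at 4 °C. Gel filtration gave the [³H]CE proportion in VLDL, LDL and HDL, compared with controls.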

Series [6] can be described thus: Bioavailability in mice was reported. It is filed as ADME, organism-based. The note with it: mouse, in vivo.
Series [7] deals with Mus musculus. Kind of series: Oral dosing of qd for 5 days at 30 mg/kg had percent increase of HDLc in hCEPT transgenic mice. Type of series: functional. A digest of the protocol: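 C57bl mice transgenic for human CETP (plasma hCETP 2–20 µg/mL), fed cholesterol- and fat-supplemented chow for at least 2 weeks. Dosed orally at 30 mg/kg once daily for 5 days. Serum then analysed by size exclusion chromatography on two Superose 6 columns for relative VLDLc, LDLc and HDLc.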

On to `O[C@H](CN(Cc1cccc(OC(F)(F)C(F)F)c1)c1cccc(Oc2ccccc2)c1)C(F)(F)F`, for which the inhibition in series [1] was 30%.

Turning to `OC(CN(Cc1cccc(Oc2cccc(C(F)(F)F)c2)c1)c1cccc(F)c1)C(F)(F)F` (stereo not given), the pIC50 in series [2] is less than 4.00.

For the compound `OC(CN(Cc1cccc(OC(F)(F)C(F)F)c1)c1cccc(F)c1)C(F)(F)F` (stereo not given), in series [2], the pIC50 was 5.35.

For `Cc1ccc(N(Cc2cccc(C(F)(F)F)c2)CC(O)C(F)(F)F)cc1` (stereo not given), the pIC50 in series [2] is less than 4.00.

In the case of `OC(Cc1ccccc1)CN(Cc1cccc(OC(F)(F)F)c1)c1cccc(Oc2ccccc2)c1` (stereo not given), the negative-log IC50 (pIC50) in series [2] was less than 4.30.

Regarding `Cc1ccc(CN(CC(O)C(F)(F)F)c2cccc(F)c2)cc1` (stereo not given), in series [2], the pIC50 is 4.19.

Turning to `COC(=O)c1cccc(CN(CC(O)C(F)(F)F)c2cccc(Oc3ccccc3)c2)c1` (stereo not given), in series [2], the pIC50 is 4.80.

Turning to `CC(C)(C)Oc1cccc(CN(CC(O)C(F)(F)F)c2cccc(Oc3ccccc3)c2)c1` (stereo not given), the pIC50 in series [3] was 4.54; in series [2], 6.18.

For the compound `Cc1ccccc1CN(CC(O)C(F)(F)F)c1cccc(F)c1` (stereo not given), in series [2], the pIC50 is less than 4.00.

On to `OC(COc1cccc(CN(CC(O)C(F)(F)F)c2cccc(Oc3ccccc3)c2)c1)C(F)(F)F` (stereo not given), for which the pIC50 in series [3] was 4.21; in series [2], 5.89.

In the case of `CC(C)(O)c1cccc(CN(CC(O)C(F)(F)F)c2cccc(Oc3ccccc3)c2)c1` (stereo not given), in series [2], the pIC50 was 5.11.

Turning to `OC(CN(Cc1cccc(OC(F)(F)C(F)F)c1)c1cccc(Oc2ccccc2)c1)C(F)(F)F` (stereo not given), in series [4], the inhibition came out at 30%. The same compound came in with an inhibition in vivo at 30 mg/kg in the series on Mus musculus [5] of 50%. Besides, the bioavailability in series [6] is less than 10%. Further, the Increase in the series on Mus musculus [7] stood at 20%.

With `C=CC(O)CN(Cc1cccc(OC(F)(F)F)c1)c1cccc(Oc2ccccc2)c1` (stereo not given), in series [2], the pIC50 was less than 4.30.

For the compound `COc1cccc(CN(CC(O)C(F)(F)F)c2cccc(Oc3ccccc3)c2)c1` (stereo not given), the pIC50 is less than 3.70 in series [3] and 4.82 in series [2].

Take `OC(CN(Cc1cccc(C2CCCC2)c1)c1cccc(Oc2ccccc2)c1)C(F)(F)F` (stereo not given): the pIC50 in series [2] is 6.52.

For `OC(CN(Cc1cccc(OC(F)(F)F)c1)c1cccc(Oc2ccccc2)c1)c1ccccc1` (stereo not given), in series [2], the pIC50 was less than 4.30.

Regarding `OC(CN(Cc1cccc(C(F)(F)F)c1)c1cccc(Cl)c1)C(F)(F)F` (stereo not given), the pIC50 in series [2] was 4.92.

For `OC(CN(Cc1cccc(C(F)(F)F)c1)c1cccc(F)c1)C(F)(F)F` (stereo not given), the pIC50 in series [2] was 4.43.

On to `Cc1ccccc1N(Cc1cccc(C(F)(F)F)c1)CC(O)C(F)(F)F` (stereo not given), for which, in series [2], the pIC50 was less than 4.00.
